Series [1] has as its target T1, Mitogen-activated protein kinase; ERK1/ERK2 (Homo sapiens) (UniProt P27361+P28482). As to the kind of experiment: Inhibition of ERK1/2 in serum starved/PMA-stimulated HEK293 cells assessed as reduction in RSK phosphorylation at T573 residues at 200 nM incubated for 30 mins by immunoblot analysis. Format: cell-based.
Series [2] deals with T1, Mitogen-activated protein kinase; ERK1/ERK2 (Homo sapiens). In words: Inhibition of ERK1/2 in serum starved/PMA-stimulated HEK293 cells assessed as reduction in RSK activity at 200 nM using crosstide as substrate incubated for 30 mins in presence of [32P]-ATP by liquid-scintillation counting method. Format: cell-based.
For series [3] the target is unchanged. As to the kind of experiment: Inhibition of ERK1/2 in serum starved/PMA-stimulated HEK293 cells assessed as reduction in RSK phosphorylation at S380 residues at 200 nM incubated for 30 mins by immunoblot analysis. Format: cell-based.
Series [4] has the same target. As to the kind of experiment: Inhibition of ERK1/2 in serum starved/PMA-stimulated HEK293 cells assessed as reduction in ERK1/2 phosphorylation at T202/Y204 residues at 200 nM incubated for 30 mins by immunoblot analysis. Type of series: cell-based.
For series [5] the target is unchanged. As to the kind of experiment: Inhibition of ERK1/2 in serum starved/PMA-stimulated HEK293 cells assessed as reduction in RSK phosphorylation at S227 residues at 200 nM incubated for 30 mins by immunoblot analysis. Type of series: cell-based.
For series [6], the system named is MEF. In words: Inhibition of PI3K/mTOR in MEF cells assessed as reduction in NDRG1 phosphorylation incubated ay 1 uM for 30 mins by immunoblot analysis. Particulars: Mus musculus. Type of series: cell-based. A digest of the protocol:
(§1)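 HeLa cells or wild-type/knockout MEFs cultured in 10% serum and treated 30 min with inhibitor. Lysed in Tris lysis buffer and extracts immunoblotted with an antibody to NDRG1 phosphorylated at Thr346/356/366. Three experiments.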

In another series the test system is HeLa. As to the kind of experiment: Inhibition of PI3K/mTOR in human HeLa cells assessed as reduction in NDRG1 phosphorylation incubated ay 1 uM for 30 mins by immunoblot analysis. Format: cell-based. A digest of the protocol:
as §1

For series [7], the system named is HEK293. As to the kind of experiment: Inhibition of PI3K in serum starved HEK293 cells expressing GST-tagged-AKT1 S473D mutant assessed as reduction in IGF1-stimulated AKT1 phosphorylation at Thr308 residue at 1 uM incubated for 20 mins by immunoblot analysis. Format: cell-based. Particulars: Homo sapiens. The procedure, abridged:
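HEK-293 cells transfected with wild-type or S473D GST–Akt1. At 24 h, serum-starved 16 h, pretreated 30 min with inhibitor, then stimulated with IGF-1 for 20 min. Lysates immunoblotted for Thr308 phosphorylation. Three separate experiments.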

Series [8] relates to MEF. As to the kind of experiment: Inhibition of PI3K in serum starved sin1 knockout MEF cells assessed as reduction IGF1-stimulated AKT phosphorylation at Thr308 residue at 1 uM incubated for 20 mins by immunoblot analysis. As to conditions: Mus musculus. Format: cell-based. The procedure, abridged:
(§2)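 Wild-type, Rictor-, mLST8- or Sin1-knockout MEFs serum-deprived, pretreated 30 min with inhibitor, then stimulated with IGF-1 for 20 min. Lysates immunoblotted for Akt Thr308 phosphorylation. Three independent experiments.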

In series [9] the test system is MEF. In words: Inhibition of PI3K in serum starved MEF cells assessed as reduction IGF1-stimulated AKT phosphorylation at Thr308 residue at 1 uM incubated for 20 mins by immunoblot analysis. Type of series: cell-based. As to conditions: Mus musculus. A digest of the protocol: as §2
Series [10] relates to HEK293. As to the kind of experiment: Inhibition of PI3K in IGF1-stimulated HEK293 cells assessed as reduction in IGF1-stimulated PtdIns(3,4,5)P3 production at 2 uM pre incubated for 30 mins followed by IGF1-stimulation for 10 mins. As to conditions: Homo sapiens. Format: cell-based.
Series [11] relates to MEF. As to the kind of experiment: Inhibition of PI3K in serum starved mLST8 knockout MEF cells assessed as reduction IGF1-stimulated AKT phosphorylation at Thr308 residue at 1 uM incubated for 20 mins by immunoblot analysis. As to conditions: Mus musculus. Format: cell-based. A digest of the protocol: as §2
Series [12] relates to MEF. In words: Inhibition of PI3K in serum starved Rictor knockout MEF cells assessed as reduction IGF1-stimulated AKT phosphorylation at Thr308 residue at 1 uM incubated for 20 mins by immunoblot analysis. Format: cell-based. As to conditions: Mus musculus. The procedure, abridged: as §2
For series [13], the target named is Serine/threonine-protein kinase mTOR (Homo sapiens) (UniProt P42345). As to conditions: HEK293, dose 100.0 nM, time 30.0 min.
Series [14] concerns MEF. As to the kind of experiment: Induction of cell cycle arrest in mLST8 knockout MEF cells assessed as accumulation at S phase at 100 nM incubated for 1 to 3 days by propidium iodide staining based flow cytometric analysis (reference value: 59.7 +/- 0.49%). Format: toxicity. Particulars: mouse, 0.1 µM, time 1-3 day.
The target of series [15] is Serine/threonine-protein kinase mTOR (Mus musculus) (UniProt Q9JLN9). As to conditions: MEF, dose 100.0 nM, time 30.0 min.
Series [16] has as its system MEF. In words: Induction of cell cycle arrest in mLST8 knockout MEF cells assessed as accumulation at G1 phase at 100 nM incubated for 1 to 3 days by propidium iodide staining based flow cytometric analysis (reference value: 22.2 +/- 0.59%). Format: toxicity. As to conditions: mouse, 0.1 µM, time 1-3 day.
Series [17] deals with Serine/threonine-protein kinase mTOR (Mus musculus) (UniProt Q9JLN9). As to conditions: MEF, dose 100.0 nM, time 30.0 min. This is another data set of the same source.
The target is the same in series [18]. As to conditions: MEF, dose 100.0 nM, time 30.0 min. This is another data set of the same source.
Series [19] has as its system MEF. As to the kind of experiment: Induction of cell cycle arrest in MEF cells assessed as accumulation at S phase at 100 nM incubated for 1 to 3 days by propidium iodide staining based flow cytometric analysis (reference value: 61.5 +/- 0.78%). Type of series: toxicity. Particulars: mouse, 0.1 µM, time 1-3 day.
Series [20] deals with Serine/threonine-protein kinase mTOR (Mus musculus) (UniProt Q9JLN9). As to conditions: MEF, dose 100.0 nM, time 30.0 min. This is another data set of the same source.
Series [21] deals with Serine/threonine-protein kinase mTOR (Homo sapiens) (UniProt P42345). Particulars: HeLa, dose 100.0 nM, time 30.0 min.
Series [22] shares this target. Particulars: HEK293, dose 100.0 nM, time 30.0 min. The source holds these as a separate data set.
Series [23] relates to MEF. As to the kind of experiment: Induction of cell cycle arrest in MEF cells assessed as accumulation at G1 phase at 100 nM incubated for 1 to 3 days by propidium iodide staining based flow cytometric analysis (reference value: 21.4 +/- 1.7%). Format: toxicity. Particulars: mouse, 0.1 µM, time 1-3 day.
Series [24] relates to MEF. As to the kind of experiment: Induction of cell cycle arrest in mLST8 knockout MEF cells assessed as accumulation at G2 phase at 100 nM incubated for 1 to 3 days by propidium iodide staining based flow cytometric analysis (reference value: 14.1 +/- 0.69%). Type of series: toxicity. As to conditions: mouse, 0.1 µM, time 1-3 day.
The subject of series [25] is MEF. As to the kind of experiment: Induction of cell cycle arrest in MEF cells assessed as accumulation at G2 phase at 100 nM incubated for 1 to 3 days by propidium iodide staining based flow cytometric analysis (reference value: 15.4 +/- 2.04%). Particulars: mouse, 0.1 µM, time 1-3 day. Format: toxicity.
Series [26] deals with Serine/threonine-protein kinase mTOR (Mus musculus) (UniProt Q9JLN9). Particulars: MEF, dose 100.0 nM, time 30.0 min. The source holds these as a separate data set.

From ChEMBL document CHEMBL5678799 (Biochem J, 2009) come the findings set out here.

Activity calls are given as the source filed them. No cut-off for these calls is given here.

T1 sequence (P27361 whole entry, looked up): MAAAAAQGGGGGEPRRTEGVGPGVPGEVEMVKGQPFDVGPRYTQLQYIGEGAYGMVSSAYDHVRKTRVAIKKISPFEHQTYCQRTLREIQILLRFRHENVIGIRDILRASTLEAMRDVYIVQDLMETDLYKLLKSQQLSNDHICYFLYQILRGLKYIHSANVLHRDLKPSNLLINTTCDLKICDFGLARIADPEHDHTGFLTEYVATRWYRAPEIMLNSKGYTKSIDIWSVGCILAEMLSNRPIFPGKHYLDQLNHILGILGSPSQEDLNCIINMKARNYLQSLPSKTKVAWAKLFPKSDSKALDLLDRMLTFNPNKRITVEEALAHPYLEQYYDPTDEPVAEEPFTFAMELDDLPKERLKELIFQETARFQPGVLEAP
T1 sequence (P28482 whole entry, looked up): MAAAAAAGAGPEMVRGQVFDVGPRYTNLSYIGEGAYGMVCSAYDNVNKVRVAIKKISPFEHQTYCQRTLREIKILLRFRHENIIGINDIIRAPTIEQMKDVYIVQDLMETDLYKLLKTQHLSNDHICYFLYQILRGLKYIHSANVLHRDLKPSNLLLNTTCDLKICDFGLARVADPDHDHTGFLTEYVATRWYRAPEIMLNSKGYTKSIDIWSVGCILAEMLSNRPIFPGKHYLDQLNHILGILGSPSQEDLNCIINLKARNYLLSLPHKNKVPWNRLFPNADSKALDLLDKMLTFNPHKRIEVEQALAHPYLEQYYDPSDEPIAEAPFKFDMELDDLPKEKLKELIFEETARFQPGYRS

With `O=C(NOCC(O)CO)c1ccc(F)c(F)c1Nc1ccc(I)cc1Cl` (configuration not stated), the inhibition result in series [1], in series [2], in series [3], in series [4] and in [5] was “Active” throughout.

With `Oc1cccc(-c2nc(N3CCOCC3)c3oc4ncccc4c3n2)c1`, the inhibition result in the series on MEF [6], in the series on HeLa, with HEK293 [7], in the series on MEF [8], in the series on MEF [9] and in the series on HEK293 [10] was “Active” in each case. The inhibition result with MEF [11] and in the series with MEF [12] was “Active” throughout.

Take `CO[C@H]1C[C@@H]2CC[C@@H](C)[C@@](O)(O2)C(=O)C(=O)N2CCCC[C@H]2C(=O)O[C@H]([C@H](C)C[C@@H]2CC[C@@H](O)[C@H](OC)C2)CC(=O)[C@H](C)/C=C(\C)[C@@H](O)[C@@H](OC)C(=O)[C@H](C)C[C@H](C)/C=C/C=C/C=C/1C` [SIROLIMUS]: the inhibition entry in series [13], in [15], in series [17], in [20], in [22] and in series [26] was “Active” throughout. In addition, the Activity was 46.5% in the series with MEF [14]; 35.8% in the series with MEF [16]; 56.7% in the series with MEF [19]; 29.8% with MEF [23]; 14.4% in the series on MEF [24]; 11.2% with MEF [25]. Besides, the inhibition entry in series [18] and in series [21] was “inactive” throughout.
